Laboratory results published in publication PMC12800764 (ESMO Open, 2025).
Entries after “also recorded” stand apart in the source; their conditions may differ.

How the values were obtained:
advanced solid tumors = details: 0 of 25; cited from earlier work
ECC10 xenograft = details: human gastric cancer cell line (ECC10) xenograft model; cited from earlier work
[1] = system: advanced, unresectable, or recurrent solid tumors; test: Antitumor activity by investigators, RECIST v1.1, Study 103; assay type: in vivo, human
How it was run: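 Investigators assessed tumors by CT/MRI every 8 weeks, at end of treatment and when clinically indicated, using the screening modality and settings, per RECIST v1.1. Endpoints were objective response (CR/PR), disease control (CR/PR/SD) and clinical benefit (CR, PR, or SD lasting ≥23 weeks). All patients receiving ≥1 dose of oral test compound (b.i.d., 28-day cycles) were analysed.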

[2] = system: patients with advanced, unresectable, or recurrent solid tumors; test: Bone assessments; assay type: in vivo, human
How it was run: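 Both parts used DXA bone density at screening, C2D1 and every 12 weeks (±7 days) from C1D1. Fasting serum β-CTX was measured at screening, C2D1, C3D1, then every 8 weeks and at end of treatment. Dose-escalation added β-CTX at C1D15; expansion added DXA (C2D1 ±7 days) at end of treatment and when clinically indicated. Osteoporosis (T-score < −2.5) and untreated bone metastasis excluded patients.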

[3] = Plasma pharmacokinetics of E7386, noncompartmental analysis, Study 103; assay type: in vivo, human; details: 10-160 mg b.i.d.
[4] = system: patients with advanced, unresectable, or recurrent solid tumors; test: Dose-limiting toxicity evaluation; assay type: in vivo, human
How it was run: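 A 3 + 3 escalation started at 10 mg b.i.d. oral, given continuously in 28-day cycles; 10, 15 and 20 mg were predefined. Above 20 mg, steps were 100%, 40%-60% or 25%-39% depending on treatment-related grade 2 or ≥3 toxicity. DLTs were drug-related AEs in cycle 1 (28 days), graded by CTCAE v5.0. Patients dosed as planned in C1, or having a DLT, formed the analysis set.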

[5] = system: patients with advanced, unresectable, or recurrent solid tumors; test: Safety assessments; assay type: in vivo, human
How it was run: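 Safety covered all AEs of any grade, including DLTs and serious AEs, graded by NCI CTCAE v5.0. Hematology, chemistry and urinalysis were sampled before dosing at scheduled visits. Oral test compound was given b.i.d. in 28-day cycles (10-160 mg dose-escalation; 100 or 120 mg expansion). The analysis set was all patients receiving ≥1 dose.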

bone formation = details: rats; 7-day repeated-dose toxicity study; ref Data on file; cited from earlier work
[6] = system: activating transcription factor 4 pathway; details: preclinical models of HCC; cited from earlier work
Apc^Min/+ mice = details: cited from earlier work
desmoid tumors = details: patients with desmoid tumors; cited from earlier work
endometrial cancer = details: cited from earlier work

## Cc1c(-c2ccnc(C(F)(F)F)c2)ncn1CC(=O)Nc1ccc(-c2cnccn2)cn1 [RXC004]
Advanced solid tumors
  Objective response rate (ORR): 0%

## C=CCN1CC(=O)N2[C@@H](Cc3ccc(O)cc3F)C(=O)N(Cc3cccc(N4CC(N5CCN(CC)CC5)C4)n3)C[C@@H]2N1C(=O)NCc1ccccc1 [E7386]
ECC10 xenograft
  Tumor growth: inhibited tumor growth
[1]; dose-escalation part, SBC at 15 mg b.i.d. and desmoid tumor at 80 mg b.i.d.
  Patients achieving partial response (PR): two
[1]; expansion part
  Partial responses: No PRs were observed
[1]; expansion part, patient with CRC (APC/KRAS/TP53 mutations), 100 mg b.i.d., no tumor size reduction
  Treatment duration with durable SD: ~7 months
[1]; expansion part, patient with HCC, 120 mg b.i.d., with tumor size reduction
  Treatment duration with durable SD: ~7 months
[1]; irrespective of APC mutation status
  Antitumor activity in patients with CRC: did not indicate antitumor activity
[1]; patient with desmoid tumor, 80 mg b.i.d. cohort, ongoing at data cut-off
  Treatment period of responder (PR): > 3.5 years
[1]; patient with solid pseudopapillary neoplasm of the pancreas, 30 mg b.i.d. cohort
  Treatment duration with durable SD: > 2.5 years
[2]; 1 of 55 patients, spine: −2.4 at screening to −2.6 on C2D1
  Patients with T-score < −2.5 as per DXA scan during the study: 1.8%
[2]; 7 of 55 patients
  Patients with asymptomatic, post-baseline elevations in β-CTX >1000 pg/ml: 12.7%
[2]; either part of the study
  Bone fractures: No bone fractures were reported; also recorded: no bone fracture was observed
[3]; single and repeat dose, large inter-subject variability
  E7386 exposure versus dose: generally increased with dose
[3]; after oral administration on C1D1
  Time at which maximum plasma concentration was reached: 0.5 to 2.0 h
[3]; for each dose
  Geometric mean accumulation ratios for AUC: 1.12-3.81
  Geometric mean accumulation ratios for Cmax: 0.65-3.97
[4]; 160 mg b.i.d. cohort, cycle 1, dose-escalation
  Patients with dose-limiting toxicities (grade 3 decreased appetite): two
[4]; 10-120 mg b.i.d. cohorts, dose-escalation
  Dose-limiting toxicities: no DLTs were observed
[4]; oral, 28-day cycles
  Recommended dose of E7386 monotherapy: 120 mg b.i.d.
[5]; both parts
  Deaths due to TEAEs: No patients died due to TEAEs
[5]; dose-escalation part
  Nausea (TEAE) frequency: 83.3%
  Patients with grade ≥3 TEAEs: 15 patients
  Patients with grade ≥3 anemia: four
  Vomiting (TEAE) frequency: 61.1%
[5]; dose-escalation part, 13 patients
  TEAEs leading to dose interruption: 36.1%
[5]; dose-escalation part, 35 of 36 patients
  Patients with TEAEs: 97.2%
[5]; dose-escalation part, one patient (decreased appetite)
  TEAEs leading to dose reduction: 2.8%
[5]; dose-escalation part, two patients, not considered related to treatment
  TEAEs leading to study-drug discontinuation: 5.6%
[5]; expansion part
  Nausea (TEAE) frequency: 84.2%
  Patients with grade ≥3 TEAEs: 10 patients
  Patients with grade ≥3 anemia: two
  Patients with grade ≥3 hyponatremia: two
  Patients with grade ≥3 nausea: one
  TEAEs leading to study-drug discontinuation: No patient in the expansion part discontinued the study drug due to TEAEs
  Vomiting (TEAE) frequency: 73.7%
[5]; expansion part, 5 patients
  TEAEs leading to dose interruption: 26.3%
[5]; expansion part, 18 of 19 patients
  Patients with TEAEs: 94.7%
[5]; expansion part, four patients
  TEAEs leading to dose reduction: 21.1%
Bone formation
  Doses at which effects on bone formation were observed: ≥ 60 mg/kg
[6]
  Effect on activating transcription factor 4 pathway: up-regulate the activating transcription factor 4 pathway
Apc^Min/+ mice
  Polyp formation in the intestine: suppressed polyp formation

## C[C@@H]1C[C@H](C)CN(S(=O)(=O)c2ccc3c(c2)C(=NO)c2cc(S(=O)(=O)N4C[C@H](C)C[C@H](C)C4)ccc2C3=NO)C1 [tegavivint]
Desmoid tumors
  Nausea incidence: 33%

B1: DKN-01: a DKK-1 antibody targeting the Wnt signaling pathway (antibody, chains of the INN, looked up, V domains shown)
VH: EVQLVESGGGLVQPGGSLRLSCAASGFTFSSYTMSWVRQAPGKGLEWVATISGGGFGTYYPDSVKGRFTISRDNAKNSLYLQMNSLRAEDTAVYYCARPGYNNYYFDIWGQGTTVTVSS
VL: EIVLTQSPATLSLSPGERATLSCHASDSISNSLHWYQQKPGQAPRLLIYYARQSIQGIPARFSGSGSGTDFTLTISSLEPEDFAVYYCQQSESWPLHFGGGTKVEIK
Endometrial cancer
  TEAE nausea incidence: 48.3%
  TEAE vomiting incidence: 24.1%
Endometrial cancer; endometrial cancer, 2 of 26
  Objective response rate (ORR): 7.7%
